Screening results deposited in PubChem by several laboratories.
Jurkat NFkB inh: inhibitors of induced NF-kB luciferase reporter, primary screen, TCR NF-kB activation inhibitor project, cell-based, luminescence, uHTS; Jurkat, PMA/ionomycin-induced NF-kB luciferase reporter; inhibition, % at 4 µM; actives 0.53% (n = 330,000); AID 435003, 2010; in the data active = inhibition above about 50%
697 NFkB inh: inhibitors of PMA/ionomycin-induced NF-kB reporter, 697 cells, primary screen, B-cell NF-kB inhibitor project, cell-based, luminescence, uHTS; 697 B-cell NF-kB luciferase reporter, 16 h; inhibition, % at 4 µM; actives 0.33% (n = 330,000); in the data active = inhibition above about 35%
T cruzi inh: inhibitors of intracellular T. cruzi growth, primary screen, luminescence, NIH3T3 host cells; T. cruzi beta-gal in NIH3T3, 90 h; inhibition, % (concentration not given with the values); actives 1.4% (n = 300,000);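 active = mean inhibition across valid replicates above about 55%, limit read from the data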;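 note: signal also drops with host cell toxicity which is not excluded here; 0% = plate median of DMSO wells and 100% = zero luminescence signal; higher percent means less beta-gal luminescence so fewer parasites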
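compound dosing = single 50 nL compound addition per well in DMSO | material = NIH/3T3 host cells with β-galactosidase reporter T. cruzi | input = 5,000 host fibroblasts per well | timing = ≥90 h infection period, 3 h prior cell attachment | read-out basis = percent inhibition of parasite-derived β-gal signal | detection = GalScreen β-gal luminescence, detergent lysis, 60 min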
HSF1 inhib: HSF1 inhibitors in luciferase reporter cells, primary screen, cell-based, NIH3T3, luminescence; NIH3T3-HGL HSE-luciferase, MG132-induced, luminescence 8 h; active compounds read low; activity change, negative = inhibition, % at 7.5 µM (by protocol); actives 0.77% (n = 300,000); AID 2098, 2009;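 active = more than half of replicate wells show activity change below -50%, luminescence cut by over half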;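 note: luciferase reports HSF-1 transcriptional activity via heat shock element; 0% = median of DMSO wells and -100% = zero luminescence signal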
HSF1 activator: HSF-1 activators, primary screen, NIH3T3-HGL cells, MG132 stress, luminescence, single point; AID 504408, 2011; actives 1.7% (n = 300,000); NIH3T3-HGL HSF-1 luciferase reporter, 8 h; 100% = twice DMSO control signal; activation, % at 9 µM;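 active = mean replicate activation of at least 50% with a set share of replicates each reaching 50%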;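 note: 0% = median of the neutral control wells and 100% = twice that signal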
GPR7 antagonist: GPR7 receptor antagonists, primary screen, cell-based, fluorescence, single concentration. actives 1.1% (n = 290,000). GPR7-expressing cells, fluorescence antagonist assay. AID 1861, 2009. inhibition, % at 4.4 µM; in the data active = inhibition above about 16%, passing the limit was not always enough;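 note: cells stimulated with the agonist NPW; 0% = agonist with vehicle and 100% = vehicle without agonist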
Target sequence (P48145 whole entry, looked up): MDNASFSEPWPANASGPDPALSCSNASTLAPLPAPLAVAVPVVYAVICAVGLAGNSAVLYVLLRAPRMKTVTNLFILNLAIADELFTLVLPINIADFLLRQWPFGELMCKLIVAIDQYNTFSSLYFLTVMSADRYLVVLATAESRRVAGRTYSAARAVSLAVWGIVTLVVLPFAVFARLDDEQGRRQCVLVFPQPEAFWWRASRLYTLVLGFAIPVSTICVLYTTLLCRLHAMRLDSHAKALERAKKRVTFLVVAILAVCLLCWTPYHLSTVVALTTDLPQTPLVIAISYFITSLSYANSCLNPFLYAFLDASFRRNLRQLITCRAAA
The depositor's hits bear a star; / = no result shown. The list is not random: actives were taken first. Their share in the collection is about 4.8%.

SMILES	Jurkat NFkB inh	697 NFkB inh	T cruzi inh	HSF1 inhib	HSF1 activator	GPR7 antagonist
CCCN1CCN(CCCNC(=S)Nc2ccc3nc(N4CCN(CC)CC4)cc(C)c3c2)CC1	-24	4	-15	0	1	-5
Cc1cccc(NC(=O)CCCN2C(=O)C(c3ccccc3)Oc3cccnc32)c1C (stereo not given)	12	-26	21	2	4	-2
COC(=O)c1ccccc1Sc1ncnc2onc(C)c12	4	-3	-15	72	86*	6
CC(=O)NC(=S)Nc1ccc(S(=O)(=O)N(C)Cc2ccccc2)cc1	11	-12	68*	-6	-2	0
O=C(COc1ccc(Br)cc1Cl)NC1CCN(Cc2ccccc2)CC1	-7	15	61*	0	12	-6
O=C(NC1CCCCC1)C(c1ccc(F)cc1)N(C(=O)Cc1ccsc1)c1ccc(F)cc1 (stereo not given)	-19	-5	74*	-7	6	-3
COc1ccc(NC(=O)Cn2c(=O)oc3cc(S(=O)(=O)N4CCCC4)ccc32)c(OC)c1	1	-6	-9	-8	-20	-5
COc1cc(S(=O)(=O)N2CCOCC2)ccc1N	1	11	-4	2	3	-2
CCCCCCCCn1c(N2CCN(c3cccc(Cl)c3)CC2)nc2c1c(=O)[nH]c(=O)n2C	3	-12	55*	1	7	3
C=CCn1c(SCC(=O)Nc2ccc(-c3nc4ccc(C)cc4s3)cc2)nnc1-c1ccncc1	-51	-214	-9	7	7	-4
Cc1nn(C)c(Cl)c1CN1CCCC(CCC(=O)NCc2ccccc2F)C1 (stereo not given)	-1	13	60*	-6	7	-2
COc1ccc(N2CCN(C(CNS(=O)(=O)c3cccs3)c3cccnc3)CC2)cc1 (stereo not given)	0	-2	43	-5	1	14
O=C(CSc1ccccc1)Nc1cccc(NC(=O)c2ccco2)c1	12	-1	-1	-68*	-75	-7
CSc1ncccc1C(=O)OCC(=O)c1cc(C)n(CC2CCCO2)c1C (stereo not given)	-110	-87	1	-52*	-58	11
COc1ccc(CCNC(=O)C2c3ccccc3C(=O)N2CCC(C)C)cc1OC (stereo not given)	-19	-10	5	12	12	13
COc1ccc(C(=O)Nc2ccc(N3CCOCC3)cc2)cc1S(=O)(=O)N1CCOCC1	0	19	/	/	/	/
COc1ccc(/C=C/C(=O)c2ccccc2)c(OC)c1	-48	-13	-3	31	72*	-4
COc1ccc(CN2CCN(CC3CC3)CC2CCO)c(C)c1C (stereo not given)	19	-18	-13	-1	-11	-12
CN1CCN(c2nc(-c3cccnc3)nc3ccccc23)CC1	-5	17	47	-2	4	-7
COc1ccc(CCCC(=O)NCC(=O)N/N=C/c2cc(Cl)ccc2OC)cc1	-5	1	-10	-7	3	-6
CCn1nc(C)c(NC(=O)/C=C/c2ccc(OC)c(COc3ccc(Cl)cc3Br)c2)c1C	12	-17	55*	11	20	5
Cc1ccc(S(=O)(=O)c2c(N)n(CCC(C)C)c3nc4ccccc4nc23)cc1	2	11	49	53	109*	-13
CN(C)CCCNC(=O)c1ccccn1	5	7	-18	3	-6	-3
COc1ccccc1CNC(=O)C(=O)NCC1OCCCN1S(=O)(=O)c1ccc(F)cc1C (stereo not given)	14	9	3	3	0	-8
COC(=O)c1ccc(-n2ccnc2)cc1	1	2	-8	-7	-10	-1
SMILES	Jurkat NFkB inh	697 NFkB inh	T cruzi inh	HSF1 inhib	HSF1 activator	GPR7 antagonist
CCOc1ccc(/C=N/n2cc(-c3ccccc3)[nH]c2=S)cc1	-43	-23	73*	2	22	-14
Cc1cc(NC(=O)CSc2nc3c(cc2C#N)CCCC3)no1	-114	-102	-12	45	71*	-3
Nc1nc(NS(=O)(=O)c2ccc(Cl)cc2)nn1-c1ccccc1	5	-1	0	-6	3	-8
CC(C)CN(C(=O)c1ccc(F)cc1F)c1c(N)n(CC(C)C)c(=O)[nH]c1=O	1	-7	1	-1	0	8
COc1cc2c(cc1OC)C1(CCCC1)CNC2c1cccc([N+](=O)[O-])c1 (stereo not given)	-3	22	-3	-3	-4	-4
CN1CCN(c2nc(-c3ccccc3)nc(-c3ccc(F)cc3)c2C#N)CC1	8	7	55*	/	/	-2
CCc1ccc(Nc2cc(C)nc3ncnn23)cc1	8	12	-14	4	-1	-19
O=C1C=C(Nc2ccc(O)cc2)C(=O)c2ccccc21	6	-52	-9	58	64*	2
O=[N+]([O-])c1cc([N+](=O)[O-])c(Oc2ccc(Br)cc2Br)cc1NN1CCCCC1	-12	14	-13	-4	-8	-8
O=C(N/N=C/c1ccc(O)c2ncccc12)c1cccc(Br)c1	8	-20	60*	-18	-22	5
O=[N+]([O-])c1cc(Cl)cc(/C=N\Nc2ccccn2)c1O	-12	-8	57*	-6	-14	-8
Cc1c(C(=O)Nc2ccc(S(=O)(=O)N(C)C3CCN(C)CC3)cc2)oc2ccccc12	15	5	/	/	/	/
COC(=O)c1sccc1NC(=O)Nc1ccccc1F	-14	-13	-37	22	58*	-17
Cc1cccc(NC(=S)N(CCc2nc3cc(C)c(C)cc3[nH]2)Cc2cccnc2)c1	-10	28	79*	-8	9	-11
CCC(C)N(CC(=O)Nc1cccc(C)c1C)C(=O)CCl (stereo not given)	28	-11	69*	-4	11	-1
CCn1c(NC(=S)Nc2ccccc2)nc2ccccc21	-34	-53	65*	-60*	-69	0
Cc1ccc2nc3c(c(Nc4cccc(O)c4)c2c1)CCC3	47	-32	36	-14	7	17
CCOCCCNC(=O)/C(C#N)=C/c1ccc([N+](=O)[O-])o1	1	-3	74*	39	45	-4
